Data on 14 compounds can be found in ChEMBL document CHEMBL1131498, “Design, synthesis, and evaluation of the multidrug resistance-reversing activity of D-glucose mimetics of hapalosin” (J Med Chem, 1998).

What is called EC50 is the midpoint of the concentration-response curve. As a reminder, the IC20 is the concentration at which the effect reaches the 20% level.

Converted amounts (≈) assume the structure as drawn.

What all share (details): Homo sapiens
The test system of assay [1] is HL-60. Kind of assay: Effective concentration against HL-60/ADR cells using MRP-mediated MDR assay using 2 nM vincristine which results in 50% of the cells being killed in the presence of particular cytotoxic drug. The format is functional, cell-based. The method in brief:
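Human promyelocytic leukemia HL-60/ADR cells (MRP-expressing, no P-gp) given varying compound concentrations plus 2 nM vincristine for 48 h. Survival by MTS tetrazolium metabolism (CellTiter AQueous); % killed as decrease vs control cultures. Triplicates, mean ± SD; approximate concentration (μg/mL) giving 50% kill.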

The subject of assay [2] is HL-60. Nature of the assay: Inhibitory concentration against HL-60/ADR cells using MRP-mediated MDR assay using 2 nM vincristine which inhibits cell proliferation by 20% in the absence of particular cytotoxic drug. The format is functional. The method in brief: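 HL-60/ADR leukemia cells (MRP-expressing) exposed 48 h to varying compound concentrations alone, PBS replacing vincristine. Viability by MTS tetrazolium metabolism (CellTiter AQueous), % decrease vs controls. Triplicates, mean ± SD; approximate concentration (μg/mL) inhibiting proliferation by 20%.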

Assay [3] deals with MCF7. Kind of assay: Effective concentration against MCF-7/ADR cells using P-gp-mediated MDR assay using 25 nM actinomycin D which results in 50% of the cells being killed in the presence of particular cytotoxic drug. Format: functional, cell-based. A digest of the protocol:
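MCF-7/ADR cells (from NCI, grown in RPMI 1640 + 10% FBS, 50 μg/mL gentamycin) seeded at ~15% confluency, 24 h recovery, then eight doses of compound with 25 nM actinomycin D for 48 h. Survival by sulforhodamine B staining; % killed as decrease in binding vs ethanol solvent controls. Triplicates, mean ± SD; approximate concentration (μg/mL) giving 50% kill read from curves.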

The subject of assay [4] is MCF7. Nature of the assay: Inhibitory concentration against MCF-7/ADR cells using P-gp-mediated MDR assay using 25 nM actinomycin D which inhibit cells proliferation by 20% in the absence of particular cytotoxic drug. Format: functional. The method in brief: (§1)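 MCF-7/ADR cells (from NCI, RPMI 1640 + 10% FBS, 50 μg/mL gentamycin) seeded at ~15% confluency, 24 h attachment, then eight doses of compound alone (PBS in place of actinomycin D) for 48 h. Sulforhodamine B staining; % kill vs ethanol solvent controls. Triplicates, mean ± SD; approximate concentration (μg/mL) giving 20% growth inhibition.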

Assay [5] relates to MCF7. Nature of the assay: Inhibitory concentration against MCF-7/ADR cells using P-gp-mediated MDR assay using 25 nM actinomycin D which inhibits cell proliferation by 20% in the absence of particular cytotoxic drug. The format is functional. The method in brief: as §1

Take `CCCCCCCO[C@@H]1[C@@H](OCc2ccccc2)[C@@H](OCc2ccccc2)O[C@H](CC(C)C)[C@H]1OC`: the EC50 is 18 µg/mL in the assay on HL-60 [1] and above 20 µg/mL with MCF7 [3]. The IC20 in the assay on HL-60 [2] and with MCF7 [4] was above 20 µg/mL each time.
Consider `CCCCCCCO[C@@H]1[C@@H](O)[C@@H](OCc2ccccc2)O[C@H](CC(C)C)[C@H]1O`, for which the EC50 with HL-60 [1] came out at 3.5 µg/mL; in the assay on MCF7 [3] it was 6 µg/mL. The IC20 in the assay with HL-60 [2] was above 20 µg/mL; with MCF7 [4], 12 µg/mL (≈ 30.4 µM).
For the compound `CCCCCCCO[C@@H]1[C@@H](O)[C@@H](OCc2ccccc2)O[C@H](CC(C)C)[C@H]1OCc1ccc(OC)cc1`, the results for the EC50 in the assay on HL-60 [1] and with MCF7 [3] were 1.8 µg/mL and 4 µg/mL, respectively. The IC20 was above 20 µg/mL with HL-60 [2] and 12 µg/mL (≈ 23.3 µM) with MCF7 [4].
As for `CCCCCCCO[C@@H]1[C@@H](OCc2ccccc2)[C@@H](OCc2ccccc2)O[C@@H]2CO[C@@H](c3ccc(OC)cc3)O[C@@H]12`, the EC50 in the assay with HL-60 [1] was 2.5 µg/mL; with MCF7 [3], above 20 µg/mL. The IC20 in the assay with HL-60 [2] and in the assay with MCF7 [4] was above 20 µg/mL throughout.
For the compound `CCCCCCCO[C@@H]1[C@@H](O)[C@@H](OCc2ccccc2)O[C@H](CC(C)C)[C@H]1OC`, the EC50 came to 10 µg/mL in the assay on HL-60 [1] and 7 µg/mL in the assay with MCF7 [3]. Moreover, the IC20 in the assay with HL-60 [2] was above 20 µg/mL; in the assay with MCF7 [4], 20 µg/mL (≈ 49 µM).
With `CCCCCCCO[C@@H]1[C@@H](OCc2ccccc2)[C@@H](OCc2ccccc2)O[C@H](CC(C)C)[C@H]1OCc1ccc(OC)cc1`, the EC50 in the assay with HL-60 [1] and in the assay with MCF7 [3] was above 20 µg/mL throughout. The IC20 in the assay with HL-60 [2] and in the assay with MCF7 [4] was above 20 µg/mL in each case.
Turning to `CCCCCCCO[C@@H]1[C@@H](O)[C@@H](OCc2ccccc2)O[C@H](CO)[C@H]1O`, the figures for the EC50 with HL-60 [1] and with MCF7 [3] were 10 µg/mL and above 20 µg/mL, respectively. Besides, the IC20 in the assay with HL-60 [2] and with MCF7 [4] was above 20 µg/mL throughout.
`CCCCCCCO[C@@H]1[C@@H](OCc2ccccc2)[C@@H](OCc2ccccc2)O[C@H](C=C(C)C)[C@H]1OCc1ccc(OC)cc1`: the EC50 with HL-60 [1] and with MCF7 [3] was above 20 µg/mL throughout. Further, the IC20 in the assay on HL-60 [2] and in the assay on MCF7 [4] was above 20 µg/mL throughout.
With `CCCCCCCO[C@@H]1[C@@H](OCc2ccccc2)[C@@H](OCc2ccccc2)O[C@H](C=O)[C@H]1OCc1ccc(OC)cc1`, the EC50 in the assay with HL-60 [1] worked out at 1.5 µg/mL; with MCF7 [3], 4 µg/mL. Besides, the concentration for an effect of 20% (IC20) with HL-60 [2] was found to be 1.8 µg/mL (≈ 3.12 µM); in the assay with MCF7 [4], 5 µg/mL (≈ 8.67 µM).
In the case of `CCCCCCCO[C@@H]1[C@@H](OCc2ccccc2)[C@@H](OCc2ccccc2)O[C@H](CO)[C@H]1OCc1ccc(OC)cc1`, the EC50 in the assay on HL-60 [1] is 1.7 µg/mL; in the assay on MCF7 [3] it was 3 µg/mL. Also, the IC20 with HL-60 [2] and in the assay on MCF7 [4] was 6 µg/mL (≈ 10.4 µM) throughout.
For `CCCCCCCO[C@@H]1[C@@H](O)[C@@H](OCc2ccccc2)O[C@@H]2CO[C@@H](c3ccc(OC)cc3)O[C@@H]12`, the EC50 in the assay with HL-60 [1] and in the assay on MCF7 [3] was 2.5 µg/mL throughout. The IC20 is above 20 µg/mL in the assay on HL-60 [2] and 12 µg/mL (≈ 24.7 µM) with MCF7 [4].
Take `CCCCCCCO[C@H]1[C@H](O)[C@@H](CC(C)C)O[C@H](OCc2ccccc2)[C@@H]1OCc1ccccc1`: the EC50 was 2.5 µg/mL in the assay on HL-60 [1] and 6 µg/mL in the assay with MCF7 [3]. Besides, the IC20 was above 20 µg/mL in the assay with HL-60 [2] and 10 µg/mL (≈ 20.6 µM) in the assay on MCF7 [4].
Turning to `CCCCCCC[C@H]1OC(=O)C[C@@H](O)[C@H](Cc2ccccc2)N(C)C(=O)[C@H](C(C)C)OC(=O)[C@H]1C` [HAPALOSIN], the EC50 in the assay with HL-60 [1] amounted to 0.7 µg/mL; with MCF7 [3], 1 µg/mL. In addition, the IC20 in the assay on HL-60 [2] and with MCF7 [5] was 6 µg/mL (≈ 12.3 µM) in each case.
`COc1ccc(CCN(C)CCCC(C#N)(c2ccc(OC)c(OC)c2)C(C)C)cc1OC` (stereo unspecified) [VERAPAMIL]: the EC50 came out at 1.8 µg/mL with HL-60 [1] and 1 µg/mL in the assay with MCF7 [3]. Also, the IC20 in the assay with HL-60 [2] and in the assay on MCF7 [4] was above 20 µg/mL in each case.
